Test results from ChEMBL document CHEMBL1125341, “Delta opioid antagonist activity and binding studies of regioisomeric isothiocyanate derivatives of naltrindole: evidence for delta receptor subtypes” (J Med Chem, 1992).

Columns and labels:
Mu-type opioid receptor [1] = biological target: Mu-type opioid receptor (UniProt P35372); experiment: Prewash IC50 ratio obtained by dividing the IC50 of the morphine in presence of the antagonist by the IC50 of the agonist alone in the same tissue preparation against opioid receptor mu in guinea pig ileum; type: functional, tissue-based
Summary of the method: (§1)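 Guinea pig ileum longitudinal muscle (morphine, ethylketazocine) or mouse vas deferens (DADLE). Tissue was exposed to antagonist at 100 nM, or 1 nM for one isomer, for 30 min before agonist concentration-response. Prewash ratio is agonist IC50 with antagonist over IC50 alone in the same tissue. Where the shift was significant, tissue was washed extensively and IC50 redetermined; postwash ratio is over control IC50. Mean ± SEM.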

Mus musculus [2] = experiment: Compound was tested for antagonistic activity of opioid agonist induced antinociception by using U-50,488H as agonist, administered sc in mice; type: functional
Summary of the method: (§2)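 Mice received isothiocyanate 10 nmol icv 24 h before testing. Agonist ED50 was then found in the abdominal stretch assay: DPDPE and DSLET given icv, morphine and U50488 given sc. Result is the ED50 ratio, treated over untreated control mice, with significance testing.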

Mu-type opioid receptor [3] = biological target: Mu-type opioid receptor (UniProt P35372); experiment: Post wash IC50 ratio obtained by dividing the IC50 of the morphine in presence of the antagonist by the IC50 of the agonist alone in the same tissue preparation against opioid receptor mu in guinea pig ileum; type: functional, tissue-based; summary of the method: as §1
[4] = biological target: T1, Delta-type opioid receptor (Rattus norvegicus, UniProt P33533); experiment: Compound was evaluated for its effect towards [3H]DSLET binding to Opioid receptor delta 2 at 0.25 nM concentration
[5] = biological target: T1, Delta-type opioid receptor; experiment: Compound was evaluated for its effect towards [3H]DPDPE binding to Opioid receptor delta 1 at 0.25 nM concentration expressed as dissociation constant
Mus musculus [6] = experiment: Compound was tested for antagonistic activity of opioid agonist induced antinociception by using DPDPE as agonist, administered icv in mice; type: functional; summary of the method: as §2
Mus musculus [7] = species: Mus musculus; experiment: compound was evaluated for agonist activity in smooth muscle preparation of mouse vas deferens (MVD) at 1 uM concentration; type: functional; conditions: Muscle tissue
Summary of the method: (§3)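 Ligand at 1 µM tested directly on guinea pig ileum longitudinal muscle or mouse vas deferens; percent inhibition of the preparation recorded. Mean ± SEM of 3 experiments.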

Mus musculus [8] = experiment: Compound was tested for antagonistic activity of opioid agonist induced antinociception by using morphine as agonist, administered sc in mice; type: functional; summary of the method: as §2
Cavia porcellus = species: Cavia porcellus; experiment: compound was evaluated for agonist activity in smooth muscle preparation of guinea pig ileum (GPI) at 1 uM concentration; type: functional; conditions: Muscle tissue; summary of the method: as §3
[9] = biological target: Delta-type opioid receptor (Rattus norvegicus) (UniProt P33533); experiment: Compound was evaluated for its effect towards […] binding to Opioid receptor delta 1 at 0.25 nM concentration activity expressed as Bmax
Mus musculus [10] = experiment: Compound was tested for antagonistic activity of opioid agonist induced antinociception by using DSLET as agonist, administered icv in mice; type: functional; summary of the method: as §2
[11] = Prewash IC50 ratio obtained by dividing the IC50 of the DADLE in presence of the antagonist by the IC50 of the agonist alone in the same tissue preparation against delta receptor in mouse vas deferens; type: functional; summary of the method: as §1
[12] = Post wash IC50 ratio obtained by dividing the IC50 of the DADLE in presence of the antagonist by the IC50 of the agonist alone in the same tissue preparation against delta receptor in mouse vas deferens; type: functional; summary of the method: as §1
[13] = biological target: Delta-type opioid receptor (Rattus norvegicus) (UniProt P33533); experiment: Compound was evaluated for its effect on the [3H]DSLET binding towards Opioid receptor delta 2 at 0.25 nM concentration; activity expressed as Bmax
[14] = biological target: Delta-type opioid receptor (Rattus norvegicus) (UniProt P33533); experiment: Compound was evaluated for its effect on the [3H]DSLET binding towards Opioid receptor delta 2 at 4 nM concentration; activity expressed as Bmax
[15] = biological target: Kappa-type opioid receptor (UniProt P41145); experiment: Prewash IC50 ratio obtained by dividing the IC50 of the ethylketazocine in presence of the antagonist by the IC50 of the agonist alone in the same tissue preparation against opioid receptor kappa in guinea pig ileum; type: functional, tissue-based; summary of the method: as §1
Sequence of Kappa-type opioid receptor (P41145 whole entry): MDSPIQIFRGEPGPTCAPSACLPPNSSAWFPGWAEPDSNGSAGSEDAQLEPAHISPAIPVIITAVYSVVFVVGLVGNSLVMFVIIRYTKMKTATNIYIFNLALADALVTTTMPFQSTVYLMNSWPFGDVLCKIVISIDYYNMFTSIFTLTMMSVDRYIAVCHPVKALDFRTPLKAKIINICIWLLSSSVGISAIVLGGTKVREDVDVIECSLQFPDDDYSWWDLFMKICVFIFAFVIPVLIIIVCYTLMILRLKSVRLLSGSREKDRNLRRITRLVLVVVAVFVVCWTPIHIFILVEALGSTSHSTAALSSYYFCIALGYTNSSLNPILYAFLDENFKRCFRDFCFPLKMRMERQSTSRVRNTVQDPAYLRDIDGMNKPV

Sequence of Mu-type opioid receptor (P35372 whole entry): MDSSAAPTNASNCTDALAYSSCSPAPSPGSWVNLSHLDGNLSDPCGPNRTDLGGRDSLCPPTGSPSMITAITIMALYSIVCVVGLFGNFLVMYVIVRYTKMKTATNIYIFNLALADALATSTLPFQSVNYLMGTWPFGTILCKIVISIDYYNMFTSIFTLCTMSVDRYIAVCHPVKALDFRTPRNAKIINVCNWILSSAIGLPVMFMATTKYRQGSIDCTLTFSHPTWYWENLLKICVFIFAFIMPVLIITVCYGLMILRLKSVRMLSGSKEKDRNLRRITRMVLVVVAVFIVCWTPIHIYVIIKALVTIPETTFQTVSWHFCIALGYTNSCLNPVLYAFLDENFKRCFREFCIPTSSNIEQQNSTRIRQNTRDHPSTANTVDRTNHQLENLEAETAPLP
Sequence of Delta-type opioid receptor (Rattus norvegicus) (P33533 whole entry): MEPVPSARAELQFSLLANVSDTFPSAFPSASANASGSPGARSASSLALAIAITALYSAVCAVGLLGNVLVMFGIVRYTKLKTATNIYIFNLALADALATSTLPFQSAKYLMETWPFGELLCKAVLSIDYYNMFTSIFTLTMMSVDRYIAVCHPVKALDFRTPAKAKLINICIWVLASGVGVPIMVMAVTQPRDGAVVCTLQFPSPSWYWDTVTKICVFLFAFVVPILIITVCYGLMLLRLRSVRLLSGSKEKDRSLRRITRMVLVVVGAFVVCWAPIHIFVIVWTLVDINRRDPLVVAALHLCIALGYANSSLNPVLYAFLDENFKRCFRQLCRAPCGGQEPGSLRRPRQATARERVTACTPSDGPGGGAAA
T1 sequence (P33533 whole entry): as above

| Compound | Ratio (Mu-type opioid receptor [1]) | ED50 ratio (Mus musculus [2]) | Ratio (Mu-type opioid receptor [3]) | Kd [4] | Kd [5] | ED50 ratio (Mus musculus [6]) | inhibition at 1 µM (Mus musculus [7]) | ED50 ratio (Mus musculus [8]) | inhibition at 1 µM (Cavia porcellus) | Bmax (fM (mg of protein)-1) [9] | ED50 ratio (Mus musculus [10]) | Ratio [11] | Ratio [12] | Bmax (fM (mg of protein)-1) [13] | Bmax (fM (mg of protein)-1) [14] | Ratio [15] |
| --- | --- | --- | --- | --- | --- | --- | --- | --- | --- | --- | --- | --- | --- | --- | --- | --- |
| Oc1ccc2c3c1OC1c4[nH]c5c(N=C=S)cccc5c4CC4(O)C(C2)N(CC2CC2)CCC314 (stereo unspecified) | 15 | 0.8 | 53 | 15.7 nM | 2.3 nM | 3.7 | 31.8% | 2 | 5.9% | 5.6 | 3 | 7.99 | 16.1 | 208 | 361 | 0.81 |
| Oc1ccc2c3c1OC1c4[nH]c5cc(N=C=S)ccc5c4CC4(O)C(C2)N(CC2CC2)CCC314 (stereo unspecified) | 1.44 | 0.9 | – | – | – | 9.2 | 0% | 1.4 | 12.4% | – | 6.8 | 155 | 185 | – | – | 1.04 |
| Oc1ccc2c3c1OC1c4[nH]c5cccc(N=C=S)c5c4CC4(O)C(C2)N(CC2CC2)CCC314 (stereo unspecified) | 0.77 | 1.6 | – | – | – | 2.6 | 24.4% | 1.2 | 1% | – | 1.6 | 4.59 | 3.71 | – | – | 0.51 |
| Oc1ccc2c3c1OC1c4[nH]c5ccc(N=C=S)cc5c4CC4(O)C(C2)N(CC2CC2)CCC314 (stereo unspecified) | 0.9 | 3.2 | – | – | – | 0.6 | 18.8% | 1.3 | -2.4% | – | 52.1 | 6.68 | 7.71 | – | – | 0.93 |
